# From PubChem BioAssay
# Several values for one entry are separate records, joined by “and”; a condition that tells them apart may be missing. Equal values may be shown once. Activity calls are given as the source filed them.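 Rule for the calls, unless noted: active = viability at or below 30% in both replicate assays; inconclusive = viability at or below 30% in just one of the two assays; inactive = the rest.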
# Assays:
# [1] = SK-BR-3 cell growth inhibitors, pilot screen, 24 h, human (AID 572;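 active = viability at or below 10% of carrier control in both of two separate runs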;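 note: compound exposure lasted between 18 and 24 h rather than exactly 24 h; 100% = carrier-treated control wells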); settings: SK-BR-3 viability, CellTiter-Glo luminescence, at 10 µM, stronger effect = lower value
# [2] = HUVEC growth inhibition – cell-based, human, primary screen (AID 575); settings: HUVEC proliferation, CellTiter-Glo luminescence, 72 h; at 10 µM; stronger effect = lower value;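 note: 100% = median of untreated cell wells with 0.1% DMSO on each plate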
# Outline: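 System: primary human umbilical vein endothelial cells; Quantity: 1250 endothelial cells in each well; Buffer or medium: supplemented EBM, 2% fetal bovine serum; Doses: one dose, 10 µM final, 0.1% DMSO; Incubation: 72 h compound incubation; Technique: ATP-based CellTiter-Glo luminescent read; Evaluation: percent of median DMSO-control luminescence; Controls: vehicle and MePR control wells.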
# [3] = growth inhibitors of H69AR lung tumor, primary screen, human, duplicate replicates (AID 580;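 active = viability at or under a set limit in both replicates, limit being median viability minus 3 SD, cut at about 48% in these data, passing the limit was not always enough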;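 note: 100% = mean luminescence of untreated wells and 0% = no signal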); settings: H69AR lung tumor cells viability, ATP luminescence, 72 h; at 10 µM; stronger effect = lower value
# [4] = reversal of MRP1-mediated doxorubicin resistance, pilot screen, H69AR cells, doxorubicin co-treatment (AID 601;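 active = viability loss from added drug above about 55%, and viability with drug at most 40%, in both replicates, limit read from the data, passing the limit was not always enough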); settings: CellTiter-Glo, 72 h, at 10 µM; for differential viability (reversal): stronger effect = higher value
# [5] = 384-well plate pilot, post-Golgi transport modulator project, inhibition of yeast transport mutant growth (AID 636; in the data active = inhibition above about 31%); settings: absorbance 615 nm, about 18 h, stronger effect = higher value
# [6] = growth suppression of yeast trafficking mutant, preliminary HTS, modulators of trafficking downstream of Golgi apparatus project, 1536-format plate, OD 615 nm (AID 637; in the data active = inhibition above about 30%); settings: yeast transport mutant growth, absorbance 615 nm, 18 h; stronger effect = higher value
# [7] = H69AR cells + 2 uM doxorubicin, measured here: viability with 2 uM doxorubicin, stronger effect = lower value
# [8] = H69AR cells, compound alone cytotoxicity
SMILES,viability [1],viability [2],viability [3],differential viability (reversal) ([4]; H69AR cells + 2 uM doxorubicin),"viability [4, 7]","viability [4, 8]",inhibition [5],inhibition [6]
CC1=Nn2c(nnc2-c2ccc(F)cc2)SC1,85% (inactive),97% (inactive),97.2% (inactive),0.585% (inactive),96.6%,97.2%,-5.14% (inactive),-2.55% (inactive)
Cn1c2c(c(=O)n(C)c1=O)C(NC(=O)C(C)(C)C)(C(F)(F)F)C(=O)N2 (centres undefined),105% (inactive),98.7% (inactive),90.3% (inactive),9.01% (inactive),81.3%,90.3%,-6.62% (inactive),-1.82% (inactive)
CCC1(C)Cc2c(sc3nc(SCC(=O)O)[nH]c(=O)c23)CO1 (centres undefined),111% (inactive),107% (inactive),94.1% (inactive),14.5% (inactive),79.6%,94.1%,-1.6% (inactive),-10% (inactive)
Cc1nnc(SCc2ccccc2F)n1NCc1cccs1,100% (inactive),93.6% (inactive),89% (inactive),-0.635% (inactive),89.7%,89%,-6.85% (inactive),5% (inactive)
O=[N+]([O-])c1cccc2cn[nH]c12,113% (inactive),88.6% (inactive),99.5% (inactive),9.56% (inactive),90%,99.5%,-0.91% (inactive),1.17% (inactive)
Cc1ccccc1-n1nnc2c(=O)oc3ccccc3c21,99.5% (inactive),64.9% (inactive),85.8% (inactive),1.29% (inactive),84.5%,85.8%,-4.47% (inactive),5.83% (inactive)
Cc1cc(C(=O)Nc2cccnc2)no1,99% (inactive),101% (inactive),98.3% (inactive),0.295% (inactive),98%,98.3%,3.78% (inactive),-2.18% (inactive)
CCOC(=O)Cc1csc(NC(=O)c2cccc(OC)c2)n1,75% (inactive),104% (inactive),103% (inactive),0.32% (inactive),102%,103%,-5.75% (inactive),-5.64% (inactive)
CCOCC(O)CS(=O)Cc1ccccc1 (centres undefined),111% (inactive),113% (inactive),98.5% (inactive),22.1% (inactive),76.4%,98.5%,-6.67% (inactive),-4.55% (inactive)
Nc1nc(Cl)nc2c1ncn2[C@H]1C[C@H](O)[C@@H](CO)O1,116% (inactive) and 105% (inactive),67% (inactive) and 36.3% (inactive),93.8% (inactive),-9.28% (inactive) and -31.8% (inactive),103% and 81.2%,93.8% and 49.4%,2.34% (inactive) and 0.52% (inactive),1% (inactive) and -1% (inactive)
Cc1ccc2nc3c(cc(C(=O)NCC4CCCO4)n3C)c(=O)n2c1 (centres undefined),134% (inactive),110% (inactive),94.9% (inactive),7.85% (inactive),87.1%,94.9%,-0.96% (inactive),25.2% (inactive)
COc1cccc(-c2nnc(SCC(N)=O)n2-c2ccc(Cl)cc2)c1,114% (inactive),103% (inactive),97.1% (inactive),4.49% (inactive),92.6%,97.1%,0% (inactive),-4.19% (inactive)
CC(C)(C)NC(=O)CN(C(=O)C1CSC(=O)C1)c1ccc2c(c1)OCCO2 (centres undefined),92% (inactive),112% (inactive),91.5% (inactive),-1.13% (inactive),92.6%,91.5%,0.95% (inactive),-4.55% (inactive)
CCOC(=O)CNC(=O)CSc1nnnn1-c1cc(C)ccc1C,105% (inactive),105% (inactive),110% (inactive),12.1% (inactive),98.1%,110%,-2.08% (inactive),-1.48% (inactive)
Cc1sc2nc3n(c(=O)c2c1C)NC(=O)CC3,104% (inactive),86.3% (inactive),94% (inactive),5.63% (inactive),88.4%,94%,-4.79% (inactive),1.82% (inactive)
O=C(Nc1ccc2c(c1)OCO2)N1CCN(c2ncccn2)CC1,126% (inactive),106% (inactive),85.5% (inactive),-22.1% (inactive),108%,85.5%,-8.49% (inactive),-1.64% (inactive)
CS(=O)(=O)N(CC(=O)Nc1ccc2c(c1)OCO2)Cc1ccc(Cl)cc1,70% (inactive),88.5% (inactive),95% (inactive),-7.89% (inactive),103%,95%,-6.58% (inactive),2.73% (inactive)

SMILES,viability [1],viability [2],viability [3],differential viability (reversal) ([4]; H69AR cells + 2 uM doxorubicin),"viability [4, 7]","viability [4, 8]",inhibition [5],inhibition [6]
S=C(c1ccc(N2CCOCC2)cc1)N1CCCCC1,103% (inactive),105% (inactive),93.5% (inactive),4.23% (inactive),89.2%,93.5%,-5.48% (inactive),-8.87% (inactive)
CCOC(=O)n1c(=O)oc2cc(S(=O)(=O)N3CCCCC3)ccc21,97% (inactive),112% (inactive),90.2% (inactive),-0.62% (inactive),90.8%,90.2%,-4.27% (inactive),-2.91% (inactive)
C/C=C(\C)c1nnc(NC(=O)OCC)s1,94% (inactive),117% (inactive),96.4% (inactive),6.96% (inactive),89.4%,96.4%,-2.84% (inactive),-0.91% (inactive)
COc1ccccc1C(=O)N1CCN(C(=O)COc2cccc(C)c2)CC1,101% (inactive),113% (inactive),88.6% (inactive),2.75% (inactive),85.9%,88.6%,-7.84% (inactive),-0.73% (inactive)
CN=c1sc2ccccc2n1CC(O)COCc1ccco1 (centres undefined),107% (inactive),86.6% (inactive),98.4% (inactive),10.8% (inactive),87.5%,98.4%,-8.49% (inactive),1.94% (inactive)
CC(OC(=O)CNC(=O)C12CC3CC(CC(C3)C1)C2)C(=O)Nc1ccc(N2CCOCC2)cc1 (centres undefined),121% (inactive),101% (inactive),97.2% (inactive),2.31% (inactive),94.8%,97.2%,-0.68% (inactive),-2.55% (inactive)
CCCCC(=O)Nc1ccc(NC(=O)C2CC2)nc1,91% (inactive),108% (inactive),101% (inactive),-4.46% (inactive),106%,101%,-1.51% (inactive),-1.13% (inactive)
CCCCn1c(=O)[nH]c(=O)c2c1nc(COc1ccc(C#N)cc1)n2CCC,106% (inactive),83.1% (inactive),88% (inactive),11.3% (inactive),76.7%,88%,-1.04% (inactive),-2.46% (inactive)
CC1CCCCN1C(=O)Cn1nnc(-c2cccnc2)n1 (centres undefined),92% (inactive),97.2% (inactive),103% (inactive),8.68% (inactive),94.6%,103%,-7.81% (inactive),-1.13% (inactive)
COc1ccccc1NC(=O)NC(N)=O,102% (inactive),87.7% (inactive),96.4% (inactive),1.88% (inactive),94.5%,96.4%,-5.89% (inactive),7.64% (inactive)
COc1ccc(CNc2oc(-c3cccc4ccccc34)nc2C#N)cc1,85% (inactive),95.5% (inactive),96.9% (inactive),-4.35% (inactive),101%,96.9%,-4.93% (inactive),-0.18% (inactive)
Cc1cc2ccccc2c(=O)n1CC(=O)Nc1ccc2c(c1)OCO2,136% (inactive),86.6% (inactive),98.9% (inactive),5.25% (inactive),93.7%,98.9%,-2.34% (inactive),-7.05% (inactive)
COc1ccccc1CN1CC(C(=O)NCc2cccnc2)CC1=O (centres undefined),134% (inactive),95.5% (inactive),91.5% (inactive),2.3% (inactive),89.2%,91.5%,-2.99% (inactive),3.77% (inactive)
COc1ccc(C)cc1C(=O)CCC(=O)Nc1ccccc1N1CCOCC1,90% (inactive),54% (inactive),1.36% (active),-1.5% (inactive),2.85%,1.36%,-6.27% (inactive),1.31% (inactive)
CCOC(=O)Cc1cc(=O)n2[nH]c(C)c(-c3ccc(OC)cc3)c2n1,103% (inactive),56.1% (inactive),92.6% (inactive),9.51% (inactive),83.1%,92.6%,-4.34% (inactive),-1% (inactive)
Clc1cccc(-c2nnc3sc(-c4ccccc4)nn23)c1,86% (inactive),124% (inactive),89.5% (inactive),-3.02% (inactive),92.6%,89.5%,-0.27% (inactive),-4% (inactive)
